Results from different studies.
Compare with care: the assays were run in different laboratories.
Matrix: Caco-2

COc1ccc(CCC(=O)c2c(O)cc(O[C@@H]3O[C@H](CO)[C@@H](O)[C@H](O)[C@H]3O[C@@H]3O[C@@H](C)[C@H](O)[C@@H](O)[C@H]3O)cc2O)cc1O  Papp A→B (100 µg/mL, 2 h): 17 ×10⁻⁶ cm/s
C[C@H]1[C@H](NC(=O)/C(=N\OC(C)(C)C(=O)O)c2csc(N)n2)C(=O)N1S(=O)(=O)O  Papp A→B (5 µM, 2 h): 0.09 ×10⁻⁶ cm/s
COCC(=O)N1CCC[C@H](C(=O)NCc2nc(-c3ccc(C#N)cc3)cs2)C1  Papp A→B (pH 7.4): 24 ×10⁻⁶ cm/s
COc1ccc(-c2coc3cc(O)ccc3c2=O)cc1  Papp A→B (100 µg/mL, 2 h): 4.66 ×10⁻⁶ cm/s
NCCOCC(=O)N1CCC[C@H](C(=O)NCc2nc(-c3ccc(C(F)(F)F)cc3)cs2)C1  Papp A→B (pH 7.4): 0.1 ×10⁻⁶ cm/s
O=c1cc(-c2ccc(O)cc2)oc2c([C@@H]3O[C@H](CO)[C@@H](O)[C@H](O)[C@H]3O)c(O)cc(O)c12  Papp A→B (50 µg/mL): 0.254 ×10⁻⁶ cm/s
N#Cc1ccc(C[C@H](Nc2ncc(-c3ccc(F)cc3)o2)C(=O)N2CCc3ccccc32)cc1  Papp A→B (100 µM, 2 h): 10.6 ×10⁻⁶ cm/s
C[C@@H]1O[C@@H](OC[C@H]2O[C@@H](Oc3c(-c4ccc(OCCO)c(OCCO)c4)oc4cc(OCCO)cc(O)c4c3=O)[C@H](O)[C@@H](O)[C@@H]2O)[C@H](O)[C@H](O)[C@H]1O  Papp A→B (100 µg/mL, 2 h): 6.15 ×10⁻⁶ cm/s
O=c1c2cc(Cl)ccc2[nH]c(=S)n1Cc1ccc(-c2nnn[nH]2)nc1  Papp A→B (10 µM, 90 min, pH 7.4): < 0.51 ×10⁻⁶ cm/s
N#C[C@@]1(c2ccc3c(N)ncnn23)O[C@H](CO)[C@@H](O)[C@H]1O  Papp A→B (10 µM, 2 h): 3.8 ×10⁻⁶ cm/s
C[C@H]1O[C@@H](O[C@H]2[C@@H](O)C[C@H](O[C@H]3[C@@H](O)C[C@H](O[C@H]4CC[C@@]5(C)[C@H](CC[C@@H]6[C@@H]5C[C@@H](O)[C@]5(C)[C@@H](C7=CC(=O)OC7)CC[C@]65O)C4)O[C@@H]3C)O[C@@H]2C)C[C@H](O)[C@@H]1O  Papp A→B (10 µM, 2 h): 0.48 ×10⁻⁶ cm/s
Cc1ccc(N(c2ccc(NC(=O)CN(C)c3ccccc3N3CCCC3=O)cc2)C(C)C)cc1  Papp A→B: 1.09 ×10⁻⁶ cm/s
O=C(CCc1ccc(O)cc1)c1c(O)cc(O)cc1O[C@@H]1O[C@H](CO)[C@@H](O)[C@H](O)[C@H]1O  Papp A→B (100 µg/mL, 2 h): 2.94 ×10⁻⁶ cm/s
Cc1ccc2[nH]c(=S)n(Cc3cccnc3)c(=O)c2c1  Papp A→B (10 µM, 90 min, pH 7.4): 35.4 ×10⁻⁶ cm/s
CCCCCCOC(=O)NC(=N)c1ccc(NCc2nc3cc(C(=O)N(CCC(=O)OCC)c4ccccn4)ccc3n2C)cc1  Papp A→B (5 µM, 2 h): 0.0021 ×10⁻⁶ cm/s
O=c1c(O[C@@H]2O[C@H](CO)[C@H](O)[C@H](O)[C@H]2O)c(-c2ccc(O)c(O)c2)oc2cc(O)cc(O)c12  Papp A→B (200 µg/mL): 0.349 ×10⁻⁶ cm/s
COCC(=O)N1CCC[C@H](C(=O)NCc2nc(-c3ccccc3)cs2)C1  Papp A→B (pH 7.4): 52 ×10⁻⁶ cm/s
CCOC(=O)[C@H](CCc1ccccc1)N[C@@H](C)C(=O)N1CCC[C@H]1C(=O)O  Papp A→B (5 µM, 2 h): 0.13 ×10⁻⁶ cm/s
Cc1c[nH]c2ncnc(N3C=C(C(=O)N4CCC[C@@H](N)C4)SCC3)c12  Papp A→B (10 µM, pH 6.5): < 0.3 ×10⁻⁶ cm/s
